This passage reports rel T, ΔTm and K app results from ChEMBL document CHEMBL1122353, “DNA binding studies of 7-bulky-substituted actinomycin analogues” (J Med Chem, 1983).

Assay [1] concerns Nucleic Acid. Kind of assay: Time constant of slowest dissociation step of drug from DNA complex. It counts as functional. An outline of the steps:
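Purified calf thymus DNA–drug complexes were held in 0.01 M phosphate buffer (pH 7.0) at 20 °C, with a DNA (nucleotide):drug ratio of 20:1. 5% NaDodSO4 was added to sequester free drug. Absorbance decay was followed over time at a wavelength chosen for each drug (430–492 nm). τ was taken as the time constant of the slowest dissociation step.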

The subject of assay [2] is Nucleic Acid. Kind of assay: Increase in thermal denaturation temperature of calf thymus DNA. It counts as functional. Particulars: Bos taurus.
A further assay relates to DNA (Bos taurus). Kind of assay: Apparent binding constant for calf thymus DNA.

*1 amine or outer side, *2 acyl side, *3 side chain or, on linkers, in order; H or OH if unused. Where a SMILES comes first, the peptide text is derived from it. Bridges are numbered along the chain shown (N, C = ends). Roman numbers before positions name the chains, in order. [ ]: non-standard residue; d: D form. Actinocin(9to1) = Cc1c2oc3c(C)ccc(C(=O)[*:1])c3nc-2c(C(=O)[*:2])c(N)c1=O; NMeV = CN[C@H](C(=O)O)C(C)C; Sar = CNCC(=O)O

Turning to `Cc1c2oc3c(C)ccc(C(=O)N[C@@H]4C(=O)N[C@H](C(C)C)C(=O)N5CCC[C@H]5C(=O)N(C)CC(=O)N(C)[C@@H](C(C)C)C(=O)O[C@@H]4C)c3nc-2c(C(=O)N[C@@H]2C(=O)N[C@H](C(C)C)C(=O)N3CCC[C@H]3C(=O)N(C)CC(=O)N(C)[C@@H](C(C)C)C(=O)O[C@@H]2C)c(N)c1=O` (I: T[dV]P[Sar][NMeV] / II: T[dV]P[Sar][NMeV]; ester I:1-I:C, II:1-II:C; linker I:N-II:N via Actinocin(9to1)), the rel T in the assay on Nucleic Acid [1] was 100. The shift in melting temperature (ΔTm) in the assay with Nucleic Acid [2] worked out at 8 °C.
With `Cc1c2oc3c(C)c(O)c(N)c(C(=O)N4OC(=O)[C@H](C(C)C)N(C)C(=O)CCNC(=O)[C@@H]5CCCN5C(=O)[C@H](C(C)C)NC(=O)[C@@H]4[C@@H](C)O)c3nc-2c(C(=O)N2OC(=O)[C@H](C(C)C)N(C)C(=O)CCNC(=O)[C@@H]3CCCN3C(=O)[C@H](C(C)C)NC(=O)[C@@H]2[C@@H](C)O)c/c1=N/Cc1ccc[nH]1`, the K app in the assay with DNA (Bos taurus) was 9.2e+07 M⁻¹. In addition, the rel T with Nucleic Acid [1] amounted to 225. Moreover, in the assay on Nucleic Acid [2], the thermal shift (ΔTm) amounted to 16 °C.
On the same counts, the results for `Cc1c2oc3c(C)c(O)c(N)c(C(=O)N4OC(=O)[C@H](C(C)C)N(C)C(=O)CCNC(=O)[C@@H]5CCCN5C(=O)[C@H](C(C)C)NC(=O)[C@@H]4[C@@H](C)O)c3nc-2c(C(=O)N2OC(=O)[C@H](C(C)C)N(C)C(=O)CCNC(=O)[C@@H]3CCCN3C(=O)[C@H](C(C)C)NC(=O)[C@@H]2[C@@H](C)O)cc1=N` are 2.3e+07 M⁻¹, 125 and 8 °C.
In the same order, the values of `Cc1c2oc3c(C)c(O)c(N)c(C(=O)N4OC(=O)[C@H](C(C)C)N(C)C(=O)CCNC(=O)[C@@H]5CCCN5C(=O)[C@H](C(C)C)NC(=O)[C@@H]4[C@@H](C)O)c3nc-2c(C(=O)N2OC(=O)[C@H](C(C)C)N(C)C(=O)CCNC(=O)[C@@H]3CCCN3C(=O)[C@H](C(C)C)NC(=O)[C@@H]2[C@@H](C)O)c/c1=N/Cc1ccc(Cl)c(Cl)c1` are 2.6e+07 M⁻¹, 60 and 7 °C.

Usually ΔTm stands for the change in melting temperature against a reference sample.
